Experimental findings from ChEMBL document CHEMBL1127061, “Hemicholinium and related lipids: inhibitors of protein kinase C” (J Med Chem, 1993) are described below.

The target in the test is Protein kinase C (PKC). The test can be described thus: Inhibition of protein kinase C (PKC) purified from rat brain. In outline:
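Mostly purified rat brain PKC, histone kinase assay on ice-set tubes: 3 nM TPA, 8 μg/mL phosphatidylserine, 1 mM EGTA (no calcium), 4% glycerol, 20 mM Tris-Cl pH 7.4. Started with [γ-32P]ATP (20 μM), MgCl2 10 mM, p-nitrophenyl phosphate 5 mM, lysine-rich histone 240 μg/mL; 30 °C, 10 min; radioactivity counted. Compounds 0.16–160 μg/mL, 2.4% DMSO final; duplicate runs averaged.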
`CCCCCCCCCCCCC1(O)C[N+](C)(C)CCO1.[Br-]` (configuration not stated): the IC50 (commonly the midpoint of a concentration-inhibition curve) came out at 13 µM.

`CCCCCCCCCCCCCCCC(=O)C[N+](C)(C)CCCO.[Br-]` came in with an IC50 of 6.9 µM.

Compound `CCCCCCCCCCCCCCCCCCC1(O)C[N+](C)(C)CCO1.[Br-]` (configuration not stated) returned an IC50 of 6.5 µM.

In turn, `CCCCCCCCCCCCCCC[C@@]1(O)C[N+](C)(C)C[C@@H](CC(=O)[O-])O1` [HEMIACYLCARNITINIUM] showed an IC50 of 49.6 µM. Compared with the last compound, the IC50 is about 7.6-fold higher. The same measure for `CCCCCCCCCCCCCCCC(=O)OC(CC(=O)[O-])C[N+](C)(C)C` (racemic) [Palmitoyl-carnitine]: 15.8 µM; for `CCCCCCCCCCC1(O)C[N+](C)(C)CCO1.[Br-]` (configuration not stated): 170 µM. `CCCCCCCCCCCCCCC1(O)C[N+](C)(C)CCO1.[Br-]` (configuration not stated) had an IC50 of 7.6 µM. `CCCCCCCCCCCCCCCC1(OC)C[N+](C)(C)CCO1.[Br-]` (configuration not stated) showed an IC50 of 3.9 µM. For `CCCCCCCCCCCCCCCCC1(O)C[N+](C)(C)CCO1.[Br-]` (configuration not stated), the IC50 stood at 7.6 µM. This IC50 lies about 1.9-fold higher than the previous one.

In turn, `CCCCCCCCCCCCCCCC1(O)C[N+](C)(C)CCO1.[Br-]` (configuration not stated) yielded an IC50 of 7.3 µM. The IC50 values of the last two compounds are within 1.5-fold of each other. `CCCCCCCCCCCCCC1(O)C[N+](C)(C)CCO1.[Br-]` (configuration not stated) showed an IC50 of 12 µM. With `CCCCCCCCCCCCCCCCCC1(O)C[N+](C)(C)CCO1.[Br-]` (configuration not stated), the IC50 was 7.1 µM. This IC50 is about 1.7-fold lower than that of the compound before.
